How the values were obtained:
Assay type in all cases: functional
HOP-92 = experiment: Antiproliferative activity against human HOP-92 cells assessed as cell growth inhibition at 10 uM incubated for 48 hrs by sulforhodamine B assay relative to control
Summary of the method: (§1)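 NCI-60 one-dose prescreen at 10^-5 M. Cells grown in RPMI 1640 with 5% FBS and 2 mM glutamine, preincubated 24 h, then exposed 48 h at 37 °C. Adherent lines TCA-fixed, SRB-stained, A515 read. Growth percent relative to time-zero and control; negative values mean cell kill.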

OVCAR-5 = experiment: Antiproliferative activity against human OVCAR-5 cells assessed as cell growth inhibition at 10 uM incubated for 48 hrs by sulforhodamine B assay relative to control
Summary of the method: (§2)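 NCI-60 single-dose screen at 10^-5 M. Cells grown in RPMI 1640 with 5% FBS and 2 mM L-glutamine, plated at 5,000–40,000 cells/well, and preincubated 24 h. Drug (DMSO stock) added and incubated 48 h at 37 °C, 5% CO2. Adherent cells fixed with cold TCA, stained with 0.4% SRB in 1% acetic acid, dye solubilized in 10 mM trizma base, A515 read. Percent growth taken against time-zero and untreated control.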

SK-MEL-5 = experiment: Antiproliferative activity against human SK-MEL-5 cells assessed as cell growth inhibition at 10 uM incubated for 48 hrs by sulforhodamine B assay relative to control; summary of the method: as §2
NCI-H23 = experiment: Antiproliferative activity against human NCI-H23 cells assessed as cell growth inhibition at 10 uM incubated for 48 hrs by sulforhodamine B assay relative to control; summary of the method: as §2
CCRF-CEM = experiment: Antiproliferative activity against human CCRF-CEM cells assessed as cell growth inhibition at 10 uM incubated for 48 hrs by sulforhodamine B assay relative to control
Summary of the method: (§3)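 Single-dose NCI-60 prescreen at 10^-5 M. Cells in RPMI 1640 with 5% FBS and 2 mM L-glutamine, seeded 5,000–40,000 cells/well with 24 h preincubation, then drug exposure for 48 h at 37 °C under 5% CO2. Growth read by SRB staining of TCA-fixed cells at 515 nm against time-zero and untreated controls. Negative growth values denote cell kill.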

NCI/ADR-RES = experiment: Antiproliferative activity against human NCI/ADR-RES cells assessed as cell growth inhibition at 10 uM incubated for 48 hrs by sulforhodamine B assay relative to control; summary of the method: as §2
EKVX = experiment: Antiproliferative activity against human EKVX cells assessed as cell growth inhibition at 10 uM incubated for 48 hrs by sulforhodamine B assay relative to control; summary of the method: as §1
PC-3 = experiment: Antiproliferative activity against human PC-3 cells assessed as cell growth inhibition at 10 uM incubated for 48 hrs by sulforhodamine B assay relative to control; summary of the method: as §2
Hs-578T = experiment: Antiproliferative activity against human Hs-578T cells assessed as cell growth inhibition at 10 uM incubated for 48 hrs by sulforhodamine B assay relative to control; summary of the method: as §2
NCI-H522 = experiment: Antiproliferative activity against human NCI-H522 cells assessed as cell growth inhibition at 10 uM incubated for 48 hrs by sulforhodamine B assay relative to control; summary of the method: as §2
SF-268 = experiment: Antiproliferative activity against human SF-268 cells assessed as cell growth inhibition at 10 uM incubated for 48 hrs by sulforhodamine B assay relative to control; summary of the method: as §2
A549 = experiment: Antiproliferative activity against human A549 cells assessed as cell growth inhibition at 10 uM incubated for 48 hrs by sulforhodamine B assay relative to control; summary of the method: as §3
T47D = experiment: Antiproliferative activity against human T47D cells assessed as cell growth inhibition at 10 uM incubated for 48 hrs by sulforhodamine B assay relative to control; summary of the method: as §2
U-251 = experiment: Antiproliferative activity against human U-251 cells assessed as cell growth inhibition at 10 uM incubated for 48 hrs by sulforhodamine B assay relative to control; summary of the method: as §2
NCI-H460 = experiment: Antiproliferative activity against human NCI-H460 cells assessed as cell growth inhibition at 10 uM incubated for 48 hrs by sulforhodamine B assay relative to control; summary of the method: as §2
MDA-MB-468 = experiment: Antiproliferative activity against human MDA-MB-468 cells assessed as cell growth inhibition at 10 uM incubated for 48 hrs by sulforhodamine B assay relative to control; summary of the method: as §2
OVCAR-4 = experiment: Antiproliferative activity against human OVCAR-4 cells assessed as cell growth inhibition at 10 uM incubated for 48 hrs by sulforhodamine B assay relative to control; summary of the method: as §2
RPMI-8226 = experiment: Antiproliferative activity against human RPMI-8226 cells assessed as cell growth inhibition at 10 uM incubated for 48 hrs by sulforhodamine B assay relative to control; summary of the method: as §2
A498 = experiment: Antiproliferative activity against human A498 cells assessed as cell growth inhibition at 10 uM incubated for 48 hrs by sulforhodamine B assay relative to control; summary of the method: as §3
SW-620 = experiment: Antiproliferative activity against human SW620 cells assessed as cell growth inhibition at 10 uM incubated for 48 hrs by sulforhodamine B assay relative to control; summary of the method: as §2
ACHN = experiment: Antiproliferative activity against human ACHN cells assessed as cell growth inhibition at 10 uM incubated for 48 hrs by sulforhodamine B assay relative to control; summary of the method: as §3
RXF 393 = experiment: Antiproliferative activity against human RXF 393 cells assessed as cell growth inhibition at 10 uM incubated for 48 hrs by sulforhodamine B assay relative to control; summary of the method: as §2
NCI-H226 = experiment: Antiproliferative activity against human NCI-H226 cells assessed as cell growth inhibition at 10 uM incubated for 48 hrs by sulforhodamine B assay relative to control; summary of the method: as §2
MOLT-4 = experiment: Antiproliferative activity against human MOLT-4 cells assessed as cell growth inhibition at 10 uM incubated for 48 hrs by sulforhodamine B assay relative to control; summary of the method: as §2
M14 = experiment: Antiproliferative activity against human M14 cells assessed as cell growth inhibition at 10 uM incubated for 48 hrs by sulforhodamine B assay relative to control; summary of the method: as §2
786-0 = experiment: Antiproliferative activity against human 786-0 cells assessed as cell growth inhibition at 10 uM incubated for 48 hrs by sulforhodamine B assay relative to control; summary of the method: as §3
LOX IMVI = experiment: Antiproliferative activity against human LOX IMVI cells assessed as cell growth inhibition at 10 uM incubated for 48 hrs by sulforhodamine B assay relative to control; summary of the method: as §2
HCT-15 = experiment: Antiproliferative activity against human HCT-15 cells assessed as cell growth inhibition at 10 uM incubated for 48 hrs by sulforhodamine B assay relative to control; summary of the method: as §1
MCF7 = experiment: Antiproliferative activity against human MCF7 cells assessed as cell growth inhibition at 10 uM incubated for 48 hrs by sulforhodamine B assay relative to control; summary of the method: as §2
SF-539 = experiment: Antiproliferative activity against human SF-539 cells assessed as cell growth inhibition at 10 uM incubated for 48 hrs by sulforhodamine B assay relative to control; summary of the method: as §2
NCI-H322M = experiment: Antiproliferative activity against human NCI-H322M cells assessed as cell growth inhibition at 10 uM incubated for 48 hrs by sulforhodamine B assay relative to control; summary of the method: as §2
IGROV-1 = experiment: Antiproliferative activity against human IGROV-1 cells assessed as cell growth inhibition at 10 uM incubated for 48 hrs by sulforhodamine B assay relative to control; summary of the method: as §2

Row | SMILES | inhibition at 10 µM (SK-MEL-5) | inhibition at 10 µM (NCI-H23) | inhibition at 10 µM (CCRF-CEM) | inhibition at 10 µM (NCI/ADR-RES) | inhibition at 10 µM (EKVX) | inhibition at 10 µM (PC-3) | inhibition at 10 µM (Hs-578T) | inhibition at 10 µM (NCI-H522) | inhibition at 10 µM (SF-268) | inhibition at 10 µM (T47D) | inhibition at 10 µM (NCI-H460) | inhibition at 10 µM (MDA-MB-468) | inhibition at 10 µM (OVCAR-4) | inhibition at 10 µM (RPMI-8226) | inhibition at 10 µM (SW-620) | inhibition at 10 µM (ACHN) | inhibition at 10 µM (NCI-H226) | inhibition at 10 µM (MOLT-4) | inhibition at 10 µM (786-0) | inhibition at 10 µM (LOX IMVI) | further results
1 | COc1ccccc1-c1cn2ccnc2c(-c2ccc3ncn(C4CCCCC4)c3c2)n1 | 8.94% | 2.79% | 17.4% | 0.06% | 13.3% | 43.1% | 15.8% | 22.2% | 8.04% | 36.6% | 9.62% | 14.6% | 13.2% | 35.9% | 3.4% | 4.48% | 25.7% | 22.4% | 12.3% | 5.13% | inhibition at 10 µM (HOP-92): 47.8%; inhibition at 10 µM (OVCAR-5): 6.61%; inhibition at 10 µM (A549): 13.9%; inhibition at 10 µM (U-251): 21%; inhibition at 10 µM (A498): 13.9%; inhibition at 10 µM (RXF 393): 0.95%; inhibition at 10 µM (M14): 1.12%; inhibition at 10 µM (HCT-15): 33.6%; inhibition at 10 µM (MCF7): 8.4%; inhibition at 10 µM (SF-539): 8.07%
2 | Fc1ccccc1-c1cn2ccnc2c(-c2ccc3ncn(C4CCCCC4)c3c2)n1 | 6.5% | 4.16% | 22.5% | 4.51% | 16% | 32.6% | 5.26% | 17.8% | 6.04% | 77.2% | 8.1% | 27.6% | 4.51% | 42.4% | 9.53% | 13.2% | 28.6% | 22.5% | 2.94% | 5.77% | inhibition at 10 µM (HOP-92): 37%; inhibition at 10 µM (OVCAR-5): 6.64%; inhibition at 10 µM (A549): 9.1%; inhibition at 10 µM (U-251): 11.4%; inhibition at 10 µM (RXF 393): 12.3%; inhibition at 10 µM (M14): 2.92%; inhibition at 10 µM (HCT-15): 6.18%; inhibition at 10 µM (MCF7): 11.2%; inhibition at 10 µM (SF-539): 4.51%
3 | c1ccc2c(-c3cn4ccnc4c(-c4ccc5ncn(C6CCCCC6)c5c4)n3)cccc2c1 | 4.06% | 4.32% | 17.5% | 4.43% | 13.2% | 36.5% | 3.62% | 19.3% | 7.84% | 41.3% | 3.61% | 10.4% | 19.7% | 22.9% | 5.34% | 6.49% | 9.45% | 44.7% | 6.33% | 7.43% | inhibition at 10 µM (NCI-H322M): 4.74%; inhibition at 10 µM (A498): 14%; inhibition at 10 µM (HCT-15): 4.46%; inhibition at 10 µM (MCF7): 13%
4 | Clc1ccc(-c2cn3ccnc3c(-c3ccc4ncn(C5CCCCC5)c4c3)n2)cc1 | 12.4% | 4.11% | 11.4% | 11.1% | 13.1% | 24.6% | 6.35% | 19.8% | 4.83% | 27.6% | 4.14% | 10.6% | 4.57% | 19% | 14% | 5.45% | 19.4% | 8.87% | 12.1% | 14.8% | inhibition at 10 µM (HOP-92): 30.5%; inhibition at 10 µM (OVCAR-5): 0.84%; inhibition at 10 µM (IGROV-1): 7.84%; inhibition at 10 µM (A549): 11.6%; inhibition at 10 µM (U-251): 11.3%; inhibition at 10 µM (RXF 393): 6.73%; inhibition at 10 µM (M14): 10%; inhibition at 10 µM (HCT-15): 15.5%; inhibition at 10 µM (MCF7): 21.8%; inhibition at 10 µM (SF-539): 6.3%
